Screens (PubChem)
In the library only some 2.6% were active in any assay of this set; here they are far more common.
MITF act = MITF TRPM1 promoter activation in melanoma cells. SK-MEL-5 TRPM1-promoter luciferase, 24 h; % of positive control, neutral wells = 0. activation, % at 12.5 µM. 0.75% of 300,000 active. AID 588334;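 active means mean activation of at least 80% with every replicate also reaching 80%; inconclusive means mean reaches 80% but some replicate falls short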
Wnt act = activators of Wnt/beta-catenin signaling; Wnt/beta-catenin reporter cell assay, activator, plate reader; activation, % at 9.35 µM; 1.2% of 300,000 active; AID 743398; in the data active means activation above about 30%, passing the limit was not always enough; inconclusive means no clear call, values can overlap the other calls
Vif inh = blocks HIV Vif function; HEK293T cells, Vif self-association by quenched fluorescence, imaging, 24 h; 0.35% of 340,000 active; inhibition, % at 7.49 µM; in the data active means inhibition above about 50%, passing the limit was not always enough; inconclusive means no clear call, values can overlap the other calls; inactive means below about 31%
esBAF inh = blocks esBAF chromatin remodeling in mouse ES cells. Bmi1-luciferase knock-in reporter, 24 h; 100% = twice the neutral-well signal. reporter increase, % at 12.5 µM. 2% of 350,000 active. AID 602393; in the data active means activation above about 40%; inconclusive means no clear call, values can overlap the other calls;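 further: a rise in the Bmi1 reporter signal indicates esBAF inhibition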
Xi reactivation = reactivates the inactive X chromosome in mouse fibroblasts | XiGFP mouse fibroblasts, % GFP-positive cells imaging, 3 d; cells co-treated with 5-aza-dC sensitizer; scaled so ellipticine positive control = 100% | activation, % at 7.58 µM | 0.055% of 360,000 active | AID 743238;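 active means mean normalized replicate activation at least 10% and every replicate at or above 10%; inconclusive means only one of the two criteria met; inactive means mean below 10% and not all replicates reach 10%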
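assay system = SV40-immortalized XiGFP fibroblast cells, line 68-5-11 | buffer or medium = DMEM plus 5-aza-dC sensitizer | doses = single-point pinned compound dosing | times = 3-day compound exposure, then 15 min fixation at room temperature | benchmarks = positive control ellipticine, 6 µM final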
A number is an active result.

CCCc1cc(-c2n[nH]c(=S)n2-c2cccc(C)c2)cs1 was read as MITF act inactive, Wnt act inactive, Vif inh inactive, esBAF inh 45 and Xi reactivation inactive.
Screening Cc1cc(C(=O)COc2ncnc3sccc23)c(C)n1C returned MITF act inactive and esBAF inh 55.
Screening COc1cc(OC)c2c(=O)cc(-c3ccccc3)oc2c1 returned MITF act inactive, Wnt act 52, Vif inh inactive and esBAF inh inactive.
Cc1cccc(Oc2coc3cc(O)ccc3c2=O)c1 was read as Wnt act inactive, Vif inh inactive, esBAF inh 59 and Xi reactivation inactive.
`CC[N+]1=C(C)C(C)(C)c2cc(C)ccc21` gave MITF act inactive, Wnt act inactive, esBAF inh inactive and Xi reactivation 73.
CC1CC(=O)Nc2ccccc2N1C(=O)Nc1ccc(F)cc1F (centres undefined) was read as MITF act inactive, Wnt act inactive, Vif inh inactive, esBAF inh inactive and Xi reactivation inactive.
For O=Nc1[nH]c(=O)c(/C=C(\O)c2ccccc2)nc1NO the results were MITF act inactive, Wnt act inactive, Vif inh 106, esBAF inh inactive and Xi reactivation inactive.
`Cc1nnc(SCc2ccc3c(c2)OCO3)s1` gave MITF act inactive, Vif inh inactive and esBAF inh 51.
For Cc1cc(C(=O)Nc2ccc3[nH]ccc3c2)no1 the results were MITF act inactive, Wnt act 59, Vif inh inactive, esBAF inh inactive and Xi reactivation inactive.
Fc1ccccc1NC(=S)NCCc1ccccc1 was read as Wnt act inactive, Vif inh inactive and esBAF inh 49.
For Cn1c(SCC(=O)c2ccccc2)nnc1-c1cccs1 the results were MITF act inactive, Wnt act inconclusive, Vif inh inactive, esBAF inh 67.7 and Xi reactivation inactive.
O=C(Nc1ccc(F)cc1)Nc1ccc2c(c1)OCO2 was read as MITF act 104, Wnt act inactive, Vif inh inactive, esBAF inh 66 and Xi reactivation inactive.
For COC(=O)CCN(C(=O)c1cccc([N+](=O)[O-])c1)c1ccccn1 the results were MITF act inactive, Wnt act inactive, Vif inh inactive and Xi reactivation inactive.
Screening CCc1ccc(C(=O)Nc2cc(C)on2)o1 returned MITF act inactive, Wnt act inactive, Vif inh inactive and esBAF inh 51.2.
Screening Cc1ccc(-c2cc(-c3ccccc3)no2)cc1 returned MITF act inactive, Wnt act inactive, Vif inh inactive, esBAF inh inactive and Xi reactivation inactive.
CC(NC(=O)C1CCN(CCOc2ccc(Cl)cc2)CC1)c1cccc2ccccc12 (centres undefined) was read as Wnt act inactive, Vif inh 66, esBAF inh inactive and Xi reactivation inactive.
For O=C(Nc1nnc(C2CCCCC2)s1)c1cccs1 the results were Wnt act 58, Vif inh inactive and esBAF inh 51.
For CC1CCc2c(sc(/N=C/c3cccnc3)c2C(N)=O)C1 (centres undefined) the results were Wnt act inactive, Vif inh inactive and Xi reactivation inactive.
For CSc1ccc(C2c3[nH]c4ccccc4c3CCN2C(=O)c2ccnn2C)cc1 (centres undefined) the results were MITF act inactive, Wnt act 42, Vif inh inactive and Xi reactivation inactive.
For O=C(NCC1CC1)Nc1ccc(Cl)cc1 the results were MITF act inconclusive, Wnt act inactive, Vif inh inactive, esBAF inh 68 and Xi reactivation inactive.
CO[C@@H]1CN(C)C(=O)c2ccc(NC(=O)c3cccc(F)c3)cc2OC[C@H](C)N(C)C[C@H]1C was read as esBAF inh inactive and Xi reactivation inactive.
For C=CCN1C(=O)[C@@H]2Cc3c([nH]c4ccccc34)C(c3ccc(O)cc3)N2C1=S (some centres undefined) the results were MITF act inactive, Vif inh inactive and esBAF inh inactive.
`O=C(NCc1ccco1)c1cc(-c2ccc(Cl)cc2)on1` gave MITF act inactive, Wnt act inactive, Vif inh inactive and esBAF inh inactive.
`COc1ccc(NC(=O)c2cc(-c3ccc(F)cc3C)n[nH]2)cc1OC` gave Wnt act inactive, Vif inh inactive, esBAF inh inactive and Xi reactivation inactive.
CCCc1cc(=O)oc2cc(O[C@@H]3O[C@H](CO)[C@@H](O)[C@H](O)[C@H]3O)ccc12 was read as MITF act inactive, Wnt act inactive, Vif inh inactive, esBAF inh inactive and Xi reactivation inactive.
C[C@@H]1CCCCO[C@H](CN(C)C(=O)CCCN(C)C)[C@H](C)CN([C@@H](C)CO)C(=O)c2cc(NC(=O)Nc3ccc(F)cc3)ccc2O1 was read as esBAF inh inactive and Xi reactivation inactive.
For O=C1C(Cl)=C(Nc2ccccc2O)C(=O)N1CCc1ccccc1 the results were MITF act inactive, Wnt act inactive, Vif inh inactive, esBAF inh 62.2 and Xi reactivation inactive.
For CCOC(=O)N1CCN(C(=O)c2cc(COc3ccc(Cl)cc3OC)on2)CC1 the results were MITF act inactive, Wnt act inactive, Vif inh inactive, esBAF inh inactive and Xi reactivation inactive.
COc1cccc(-c2nc(-c3ccncc3)no2)c1 was read as MITF act inactive, Wnt act 35, Vif inh inactive and Xi reactivation inactive.
O=C(Nc1ccc2c(c1)OCO2)N[C@@H]1CC[C@@H](CC(=O)N2CCN(c3ccccc3)CC2)O[C@@H]1CO was read as esBAF inh inactive and Xi reactivation inactive.
`O=C(CCCOc1ccc(Cl)cc1Cl)Nc1ccccc1C(=O)O` gave MITF act inactive, Wnt act inconclusive, Vif inh inactive, esBAF inh 78.9 and Xi reactivation inactive.
For Cn1c2ccccc2c(=O)c2ccc(C#Cc3ccc(N)cc3)cc21 the results were MITF act inactive, Wnt act inactive, Vif inh inactive, esBAF inh inactive and Xi reactivation inactive.
Screening O=C(CSc1cn(Cc2ccccc2)c2ccccc12)Nc1nccs1 returned Wnt act 52.6, Vif inh inactive, esBAF inh 73.4 and Xi reactivation inactive.
For CO[C@@H]1CN(C)C(=O)c2cc(NS(C)(=O)=O)ccc2OC[C@@H](C)NC[C@@H]1C the results were Xi reactivation inactive.
CN(C)c1ccc(NC(=O)c2sc(SCC(=O)Nc3nccs3)nc2N)cc1 was read as MITF act inactive, Wnt act 47.3, Vif inh inactive and esBAF inh 52.6.
Screening O=C1CCC[C@@H]2C[C@@]3(C[C@@H]4CCN1[C@H]24)Nc1cc(Cl)c(Cl)cc1NC3=NCc1ccccc1 returned MITF act inactive, Wnt act inactive, Vif inh inactive, esBAF inh 74.3 and Xi reactivation inactive.
`CC(=O)c1cccc(Nc2nc(N3CCOCC3)nc(N3CCOCC3)n2)c1` gave MITF act inactive, Wnt act inactive, Vif inh inactive, esBAF inh inactive and Xi reactivation inactive.
